Rows were chosen to be rich in hits. Some 2.2% of all compounds tested hit in one or more screens of this group.
p97 ATPase inh – blocks human p97 ATPase activity. 220,000 compounds, 0.42% hits. recombinant p97 ATPase, Kinase-Glo ATP luminescence, 3 h. P55072. inhibition, % at 8 µM; in the data active = inhibition above about 15%;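 note: 0% = DMSO vehicle and 100% = wells lacking enzyme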
Hck Nef HTS – blocks Nef-activated human Hck kinase | inhibition, % at 20 µM | 220,000 compounds, 0.68% hits | P08631 | Recombinant Hck-YEEI plus Nef, Z-Lyte FRET kinase assay;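 active = Hck-Nef kinase inhibition above about 50%, limit read from the data; inactive = inhibition below that limit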;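 note: 0% = DMSO with Hck plus Nef and 100% = Hck alone without Nef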
Target sequence (P08631 whole entry, looked up): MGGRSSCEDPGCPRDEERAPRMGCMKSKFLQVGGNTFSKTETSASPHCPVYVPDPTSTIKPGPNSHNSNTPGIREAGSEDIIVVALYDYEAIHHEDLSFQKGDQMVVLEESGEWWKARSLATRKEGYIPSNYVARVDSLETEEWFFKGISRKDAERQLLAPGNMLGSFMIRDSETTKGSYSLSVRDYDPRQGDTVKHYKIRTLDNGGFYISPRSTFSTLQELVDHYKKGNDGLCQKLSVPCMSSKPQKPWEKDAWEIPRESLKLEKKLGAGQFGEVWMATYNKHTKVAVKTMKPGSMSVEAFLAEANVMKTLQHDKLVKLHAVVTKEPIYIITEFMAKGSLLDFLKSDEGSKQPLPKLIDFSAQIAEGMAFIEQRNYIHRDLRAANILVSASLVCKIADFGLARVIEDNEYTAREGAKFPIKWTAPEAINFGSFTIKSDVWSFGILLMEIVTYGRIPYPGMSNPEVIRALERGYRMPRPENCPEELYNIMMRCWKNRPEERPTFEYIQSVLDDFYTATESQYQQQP
PERK inhibitor – human PERK inhibition, primary cell-based screen | Q9NZJ5 | CHO PERK-DD fusion, SEAP luminescence translation reporter | inhibition, % at 5.6 µM | 220,000 compounds, 0.17% hits;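 active = inhibition above the mean inhibition of all tested compounds plus 3 SD, set separately per screening campaign, cut at about 2.9% in these data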;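 note: PERK kinase domain activated by AP20187 dimerizer at 100 nM; 0% = DMSO with dimerizer and 100% = rapamycin at 8.4 µM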
eIF4E 4G PPI – blocks eIF4E binding to eIF4G; inhibition, % at 21.7 µM; 220,000 compounds, 0.37% hits; P63073+Q04637; AID 782; TR-FRET eIF4E-eIF4GI(517-606) binding, 2 h;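 active = inhibition above about 30%, limit read from the data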;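 note: 0% = full FRET control wells and 100% = background wells lacking eIF4GI fragment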
Calb biofilm kill – mixtures killing C. albicans biofilm. inhibition, % at 7.6 µM. AID 1242. C. albicans biofilm persisters + clotrimazole, fluorescence viability; primary screen in compound mixtures of four per well. 120,000 compounds, 0.02% hits;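 active = inhibition above 30.3% in the primary screen of four-compound pools, then above 30% when the compound was retested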;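 note: compounds exposed to preformed 24 h biofilms for 48 h; 0% = untreated biofilm control and 100% = clotrimazole plus chlorhexidine kill blank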
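Test system: C. albicans CAF4-2 wild-type biofilms; buffer or medium: RPMI/MOPS medium, pH 7.0; schedule: 24 h biofilm formation, then 48 h compound exposure, 37 °C; detection: Alamar Blue fluorescence; measure: percent inhibition of biofilm viability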
14-3-3 Bad inh – disrupts binding of bovine 14-3-3 zeta to phospho-Bad peptide; inhibition, % at 21.7 µM; 220,000 compounds, 0.71% hits; P63103; TR-FRET 14-3-3zeta/Dy647-pBad peptide displacement, 1 h;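 active = inhibition above about 70%, limit read from the data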;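 note: 0% = full 14-3-3 plus peptide FRET controls and 100% = background without 14-3-3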
Starred values were filed as active, the others as inactive; [ ] = another dose, or the depositor's remark.

CCOC(=O)c1[nH]c(C)c(C(=O)O)c1C was read as p97 ATPase inh 4, Hck Nef HTS 6, PERK inhibitor 3.3*, eIF4E 4G PPI 2 and 14-3-3 Bad inh 0.
O=C(O)CNc1ccccc1C(=O)O was read as p97 ATPase inh 9, Hck Nef HTS -6, PERK inhibitor 3.0*, eIF4E 4G PPI -3, Calb biofilm kill 24 and 14-3-3 Bad inh 12.
`CC1=C(CC(=O)c2ccc(Cl)cc2)C(=O)c2ccccc2C1=O` gave p97 ATPase inh 6, Hck Nef HTS -1, PERK inhibitor 2.9*, eIF4E 4G PPI 0 and 14-3-3 Bad inh -9.
For CC(C)NC(=O)Cn1cc(C(=O)COc2ccccc2)c2ccccc21 the results were p97 ATPase inh -4, Hck Nef HTS 25, PERK inhibitor 0, eIF4E 4G PPI 1, Calb biofilm kill 22 and 14-3-3 Bad inh 1.
For CCN1CCN(CCNC(=O)c2ccc(/C=C3/Sc4ccccc4N(Cc4cccc(Cl)c4)C3=O)cc2)CC1 the results were p97 ATPase inh 3, Hck Nef HTS -138, PERK inhibitor 1, eIF4E 4G PPI 36*, Calb biofilm kill 2 and 14-3-3 Bad inh 58.
For CS(=O)(=O)N1CCN(Cc2ccc(C(F)(F)F)cc2)CC1 the results were p97 ATPase inh 1, Hck Nef HTS 6, PERK inhibitor 1, eIF4E 4G PPI 2 and 14-3-3 Bad inh 81*.
COC(=O)c1cccn(CC(=O)c2ccc(Cl)cc2)c1=O was read as p97 ATPase inh 1, Hck Nef HTS -8, PERK inhibitor 2, eIF4E 4G PPI -1, Calb biofilm kill 14 and 14-3-3 Bad inh -1.
Screening Cc1c(N=Cc2ccc(-c3ccc(Cl)cc3)o2)c(=O)n(-c2ccccc2)n1C returned p97 ATPase inh 0, Hck Nef HTS 7, PERK inhibitor 0, eIF4E 4G PPI -7 and 14-3-3 Bad inh -8.
COC(=O)c1c(N)sc(Cc2ccccc2)c1C was read as p97 ATPase inh 3, Hck Nef HTS 29, PERK inhibitor 0, eIF4E 4G PPI -2, Calb biofilm kill 32 and 14-3-3 Bad inh 19.
Screening CC(=O)c1cc2c(cc1NC(=O)c1ccccc1C)OCO2 returned p97 ATPase inh -4, Hck Nef HTS 15, PERK inhibitor -1, eIF4E 4G PPI 1, Calb biofilm kill 8 and 14-3-3 Bad inh 7.
Screening COc1ccc(CN2C(=O)/C(=C/c3ccc(-c4ccc(Cl)c(C(=O)O)c4)o3)SC2=S)cc1 returned p97 ATPase inh 8, Hck Nef HTS -17, PERK inhibitor 0, eIF4E 4G PPI 65*, Calb biofilm kill 16 and 14-3-3 Bad inh 77*.
For Cc1cc(O)cc(O)c1-c1onc(C(F)(F)F)c1-c1cscn1 the results were p97 ATPase inh 4, Hck Nef HTS 2, PERK inhibitor 1, eIF4E 4G PPI 5 and 14-3-3 Bad inh 2.
`C=CCOC(=O)c1cc(-c2ccc(/C=C3\C(=O)NC(=O)C(C#N)=C3C)o2)ccc1Cl` gave p97 ATPase inh 5, Hck Nef HTS 91*, PERK inhibitor 1, eIF4E 4G PPI 60*[fluorescence artefact?] and 14-3-3 Bad inh 92*[fluorescence artefact?].
CC(C)C1NC(=S)N(C2CCCCC2)C1=O (stereo not drawn) was read as p97 ATPase inh 0, Hck Nef HTS 4, PERK inhibitor 1, eIF4E 4G PPI -1, Calb biofilm kill 11 and 14-3-3 Bad inh 43.
Screening CCOC(=O)c1c(NC(=O)Cn2cnc3scc(-c4ccc(C)cc4)c3c2=O)sc(C)c1C returned p97 ATPase inh 3, Hck Nef HTS 3, PERK inhibitor 0, eIF4E 4G PPI -1, Calb biofilm kill 16 and 14-3-3 Bad inh -14.
Screening CC1(C)CC(c2nc(-c3ccc(Br)cc3)cs2)CCS1 (stereo not drawn) returned p97 ATPase inh -5, Hck Nef HTS 1, PERK inhibitor 1, eIF4E 4G PPI 5, Calb biofilm kill 24 and 14-3-3 Bad inh 5.
`COc1ccc(N=Nc2n(C)c3ccccc3[n+]2C)cc1` gave p97 ATPase inh -71, Hck Nef HTS 11, PERK inhibitor 3.4*, eIF4E 4G PPI 3, Calb biofilm kill 28 and 14-3-3 Bad inh -3.
O=C(COc1ccccc1F)NCC(c1ccco1)N1CCCC1 (stereo not drawn) was read as p97 ATPase inh 4, Hck Nef HTS 21, PERK inhibitor 1, eIF4E 4G PPI -5, Calb biofilm kill -1 and 14-3-3 Bad inh -17.
For O=C1Nc2ccccc2OCc2c1cccc2[N+](=O)[O-] the results were p97 ATPase inh 8, Hck Nef HTS 18, PERK inhibitor 2, eIF4E 4G PPI 5, Calb biofilm kill -5 and 14-3-3 Bad inh -3.
Screening CO[C@@]1(NC(=O)Cc2cccs2)C(=O)N2C(C(=O)O)=C(COC(N)=O)CS[C@@H]21 returned p97 ATPase inh 5, Hck Nef HTS 3, PERK inhibitor 1, eIF4E 4G PPI 6, Calb biofilm kill 8 and 14-3-3 Bad inh 73*.
Screening O=C(O)c1ccc2c(c1)C1C=CCC1C(c1cc3c(cc1Br)OCO3)N2 (stereo not drawn) returned p97 ATPase inh -5, Hck Nef HTS 26, PERK inhibitor 0, eIF4E 4G PPI 2, Calb biofilm kill 18 and 14-3-3 Bad inh 9.
`Cc1onc(-c2c(F)cccc2Cl)c1C(=O)N=C(N)N1CCCC1` gave p97 ATPase inh 7, Hck Nef HTS 18, PERK inhibitor 0, eIF4E 4G PPI 2, Calb biofilm kill 11 and 14-3-3 Bad inh 6.
For COc1ccc(OC)c(C2CC(=O)N3CN(c4ccccc4)CSC3=C2C#N)c1 (stereo not drawn) the results were p97 ATPase inh -4, Hck Nef HTS 0, PERK inhibitor 0, eIF4E 4G PPI -3 and 14-3-3 Bad inh 6.
`C/C(=N\NC(=O)c1cccnc1)c1ccc(OC2OCCOC2Oc2ccc(/C(C)=N/NC(=O)c3cccnc3)cc2)cc1` (stereo not drawn) gave p97 ATPase inh -3, Hck Nef HTS 24, PERK inhibitor 0, eIF4E 4G PPI 15, Calb biofilm kill 14 and 14-3-3 Bad inh 87*.
CC(C)(C)c1cc(CN2CCCC(O)C2)c(O)c(C(C)(C)C)c1 (stereo not drawn) was read as p97 ATPase inh -12, Hck Nef HTS -2, PERK inhibitor 0, eIF4E 4G PPI 8 and 14-3-3 Bad inh 73*.
`COc1ccc(-n2c(-c3ccc(Br)cc3)c[n+]3c2SC(C)C3)cc1` (stereo not drawn) gave p97 ATPase inh 5, Hck Nef HTS -2, PERK inhibitor 0, eIF4E 4G PPI -5, Calb biofilm kill 24 and 14-3-3 Bad inh -2.
`CN(C)c1ncc(/C=C2/C(=O)NC(=S)N(C3CCCCC3)C2=O)cn1` gave p97 ATPase inh 2, Hck Nef HTS 68*, PERK inhibitor 0, eIF4E 4G PPI -1, Calb biofilm kill 7 and 14-3-3 Bad inh 12.
`CC(=O)c1ccc(N2CCN(C(=O)CCCc3nc4ccccc4s3)CC2)cc1` gave p97 ATPase inh -4, Hck Nef HTS 5, PERK inhibitor -1, eIF4E 4G PPI 7, Calb biofilm kill 18 and 14-3-3 Bad inh 6.

Screening data from PubChem.
